Screening results from PubChem.
An excerpt weighted towards active compounds, which were near 2.8% of everything screened.
SDO1 yeast rescue: sdo1-depleted yeast growth rescue. S. cerevisiae sdo1-depleted JHY4D growth rescue, OD600 30 h; active compounds read high; pdr5 snq2 efflux-pump mutant strain. z-score at 10 µM. actives 0.21% (n = 140,000). AID 817;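 active = z-score above 3 at both the 24 hr and the 30 hr optical density reads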
PTEN del growth: PTEN-deleted cell growth suppression; actives 1.2% (n = 140,000); viability, % at 10 µM; HCT116 PTEN-null viability, CellTiter-Glo, 60 h; active compounds read low; AID 827;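 active = viability at or below a set limit, 4 SD under the median of all tested compounds, cut at about 3.7% in these data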;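 note: PTEN knockout HCT116 line with beta catenin targeted HCT116 as companion control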
HCT116 bCat-KO: beta-catenin-lacking colon tumor cell growth suppression; HCT116 beta-catenin knockout viability, CellTiter-Glo, 60 h; active compounds read low; viability, % at 10 µM; actives 1.5% (n = 140,000); AID 818;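 active = viability at or under a set limit, the compound median less 4 SD, cut at about 6% in these data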
Yeast lifespan up: extends the lifespan of yeast; actives 0.68% (n = 130,000); inhibition of the nicotinamide effect, % at 10 µM; S. cerevisiae growth with nicotinamide, OD615; deaD strain in restrictive glucose medium;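 active = inhibition above a set limit, placed 3 SD over the median of all compounds, cut at about 26% in these data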
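assay system = DeaD-strain S. cerevisiae | measured by = absorbance at 615 nm | probe or stimulus = nicotinamide 1.5 mM | buffer or medium = CSMM-D glucose medium, restrictive | times = 48 h at 30 °C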
BB579 growth dn: yeast BB579 growth reduction in restrictive medium | S. cerevisiae BB579 growth, OD615, 48 h | inhibition, % at 10 µM | actives 0.51% (n = 140,000) | AID 804;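 active = inhibition above a set limit, 3 SD over the mean compound inhibition, cut at about 44% in these data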
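System: Saccharomyces cerevisiae DeaD strain BB579, replicative lifespan model yeast. Buffer or medium: restrictive glucose-based CSMM-D medium. Doses: one dose, 10 µM compound with 0.25% DMSO. Timing: 4 h preincubation and 48 h exposure at 30 °C. Detection: turbidity as optical density at 615 nm. Benchmarks: amphotericin B 10 µg/mL, positive.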
Numbers stand for hits; - = inactive; . = no result shown.

SMILES	SDO1 yeast rescue	PTEN del growth	HCT116 bCat-KO	Yeast lifespan up	BB579 growth dn
O=C(CSc1ccccc1C(=O)NCc1ccccc1)NC12CC3CC(CC(C3)C1)C2	-	-	-	-	-
Cc1ccc(C(=O)NCC(=O)OCC(=O)NC2CCS(=O)(=O)C2)cc1C (stereo not drawn)	-	-	-	-	-
COc1cccc(/C=N/n2c(N)c(S(=O)(=O)c3cccs3)c3nc4ccccc4nc32)c1OC	-	2.8	2.1	-	-
CCCCN(C(=O)CSc1cc(C)c2ccccc2n1)c1c(N)n(Cc2ccccc2)c(=O)[nH]c1=O	-	-	-	-	-
CC1CN(CC(=O)Nc2ccccc2Sc2ccccc2)CC(C)O1 (stereo not drawn)	-	-	-	27	-
COc1ccc(-c2nnc(SCc3nnc(-c4ccc(Cl)cc4)o3)n2-c2ccccc2)cc1	-	-	-	-	-
O=C(Oc1csc(=S)n1C(=O)c1ccccc1)c1ccccc1	-	-	-	-	49
COC(=O)C(C)N(C(=O)c1cccc2ccccc12)c1c(C)cccc1C (stereo not drawn)	-	-	-	-	-
O=C(Nc1cccc2ccccc12)c1ccc([N+](=O)[O-])s1	-	3.1	3.9	-	-
CNC(=O)CCn1nc(-c2ccccc2)c2ccccc2c1=O	-	-	-	-	-
CC(C)(C)NC(=O)c1cc(Cl)ccc1[N+](=O)[O-]	-	-	-	-	-
COc1ccc(CCNC(=O)c2cc(-c3ccc(Cl)c(Cl)c3)oc2C)cc1	-	-	-	-	-
CCn1cc(C(=O)NC(=S)Nc2sc3c(c2C(=O)OC)CCCCCC3)cn1	-	2.1	-	-	-
O=C(CSc1nnc2c(Cl)cc(Cl)cn12)N1CCN(c2ccc(F)cc2)CC1	-	-	-	-	-
Cc1cc(C)cc(NC(=O)c2ccc(Cn3nc(C)c(Cl)c3C)o2)c1	-	-	-	.	-
COc1ccc(CNC(=O)c2c(O)c3cccc4c3n(c2=O)CCC4)cc1	-	-	-	33.7	-
Cc1ccc2nc(NCc3ccccc3)c(C=O)c(=O)n2c1	-	-	-	-	-
COc1ccc(OC)c(CCNC(=O)Cn2sc3nc(C)cc(C)c3c2=O)c1	-	1.9	1.9	-	-
CCN1CCN(c2cc(N3CCc4ccccc4C3)c(F)cc2[N+](=O)[O-])CC1	-	0.5	1.0	-	-
CC(C)(C)N/N=C/c1cc(Cl)cc([N+](=O)[O-])c1O	-	-	-	-	92
O=c1[nH]cc(COCc2ccccc2)c(=O)[nH]1	-	-	2.6	-	-
Cc1ccccc1C(=O)Nc1cccc(NC(=O)c2ccc(-c3ccc(Br)cc3)o2)c1	-	-	3.7	-	-
COc1ccccc1NC(=O)Cc1noc(CSc2cccc[n+]2[O-])n1	-	-	-	-	95
Cc1ccsc1/C=C/c1ccc2ccccc2n1	-	-	-	-	-
O=C(Nc1ccc(Cl)cc1)C1CCCN(S(=O)(=O)c2cnc[nH]2)C1 (stereo not drawn)	-	-	-	-	-
SMILES	SDO1 yeast rescue	PTEN del growth	HCT116 bCat-KO	Yeast lifespan up	BB579 growth dn
Oc1cccc(/C=N/Nc2cc(N3CCOCC3)nc(N3CCOCC3)n2)c1	-	-	-	-	-
Cc1[nH]oc(=O)c1N=Nc1c(Cl)cccc1Cl	-	-	-	37	-
Clc1ccc(NC2=NCCCCC2)cc1	-	-	-	-	-
C=CCC(Nc1ccccc1)C12C=CC(O1)C(C(=O)OC)=C2C(=O)OC (stereo not drawn)	-	1.9	2.3	.	-
O=C(Nc1ccccc1F)c1ccc(S(=O)(=O)NCC2CCCO2)cc1 (stereo not drawn)	-	-	-	-	-
Cc1nc2ccccc2c2c1C(=O)N(C)C2=O	-	-	-	-	65.5
CC(C)C(C(=O)N1CCOCC1)N1C(=O)c2ccccc2C1=O (stereo not drawn)	-	-	-	-	-
COc1cc(CNCCc2ccc(F)cc2)ccc1OCc1ccc(Cl)nc1	-	-	-	-	-
NNC(=O)c1ccc(O)cc1O	-	-	-	-	-
CC1CCCN(CCOCCOc2ccc(Cl)cc2Br)C1 (stereo not drawn)	-	-	5.3	-	-
Cc1ccc2nc(Nc3ccccc3)c(/C=N/O)c(=O)n2c1	-	-	-	27	-
CC(=O)Nc1ccc(S(=O)(=O)Nc2cccc(-c3nc4ccccc4o3)c2)cc1	-	-	-	-	-
CC1Cc2ccccc2N1C(=O)Cn1cc([N+](=O)[O-])cn1 (stereo not drawn)	-	-	-	-	-
Cc1cccc(OCCC(=O)Nc2ccc(C)c(S(=O)(=O)N3CCCCC3)c2)c1	-	-	-	-	-
Cc1ccc(CNC(=O)c2ccc(Cn3nc(C)c(Cl)c3C)o2)cc1	-	-	-	-	99.3
CCCCCC(=O)N/N=C(\C)c1ccc(Cl)cc1	-	-	-	-	-
CCc1cc(-c2n[nH]c(C)c2Oc2ccc(C(C)C)cc2)c(O)cc1O	-	-	-	-	90
CC1=[N+](C)N(c2ccccc2)C(=O)C1N=Cc1c(Cl)cccc1Cl (stereo not drawn)	-	-	-	35	-
N#CCN1CCN(CC(=O)Nc2ccc(OCc3ccccc3)cc2)CC1	-	-	-	-	-
O=C(CSc1nc2ccccc2o1)N1CCN(S(=O)(=O)c2ccc3ccccc3c2)CC1	-	-	-	-	-
Oc1ccc(/C=N/Nc2cc(N3CCOCC3)nc(N3CCOCC3)n2)cc1O	-	-	3.0	-	-
COc1ccc(/C=C/C(=O)c2sc(-c3ccccc3)nc2C)cc1	-	-	-	-	-
CCOc1ccc(S(=O)(=O)NCc2ccc(F)cc2)c2cccnc12	-	-	-	-	-
Cc1cncn1CCc1nc2c3ccccc3nc(SCC(=O)Nc3cccc(Cl)c3)n2n1	-	1.0	5.3	-	-
Cc1ccc(-c2nc(NC(=O)c3nn(C)cc3[N+](=O)[O-])sc2C)cc1	-	1.4	1.4	-	-
SMILES	SDO1 yeast rescue	PTEN del growth	HCT116 bCat-KO	Yeast lifespan up	BB579 growth dn
O=C(Cn1ncc(Cl)c(Cl)c1=O)N1CCN(S(=O)(=O)c2ccc3ccccc3c2)CC1	-	1.1	1.1	-	-
CCNC(=S)NNC(=O)c1cc(Br)cs1	-	-	-	-	-
CCOC(=O)c1c(C2COc3ccccc3O2)csc1NC(=O)c1ccccc1 (stereo not drawn)	-	0.5	0.8	-	-
CCN(CC)S(=O)(=O)c1ccc(NC(=O)CSc2cccc[n+]2[O-])cc1	-	-	-	-	65
CC(C)Cc1nc2oc3c(NCCCN4CCOCC4)ncnc3c2c2c1CCC2	-	-	-	-	-
Cc1ccc(N(C(=O)CS(=O)CC(=O)Nc2ccc(F)cc2)C(C(=O)NC2CCCCC2)c2ccco2)cc1 (stereo not drawn)	-	-	-	94.0	-
Cc1nn(C)c(C(=O)NCc2ccc(Cl)cc2)c1Cl	-	-	-	-	-
CSc1ccc(S(=O)(=O)NCc2ccc(Cl)cc2Cl)cc1	-	-	-	88	-
Cn1c(CNC2CCCCC2)c(C#N)c2ccccc21	-	-	-	-	-
Cn1c(NCCCO)nc2c(c1=O)C1(CCCCC1)Cc1ccccc1-2	-	-	-	-	-
COc1ccc(NC(=O)/C(Cl)=C(/Cl)S(=O)(=O)Cc2ccc(C)cc2)cn1	-	2.0	3.1	-	-
COc1ccc(Cc2c[nH]c(=O)[nH]c2=O)cc1	-	-	-	-	-
